Compound activity as filed in PubChem.
Rows were chosen to be rich in hits. Some 3% of all compounds tested hit in one or more screens of this group.
PGC1a acetyl inh: inhibitors of PGC1a acetylation signal, primary screen, cell-based, U2OS, AlphaScreen, inhibitor mode; AlphaScreen anti-acetyl-lysine; with virally co-expressed GCN5 acetyltransferase; inhibition, % at 15.6 µM; 350,000 tested, 0.17% active;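 active means every replicate shows inhibition of at least 40%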;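 further: 0% = neutral control wells and 100% = positive control wells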
Cneo AK release: Cryptococcus neoformans cell lysis inducers, primary screen, AK release luminescence, single concentration; C. neoformans lysis, adenylate kinase release luminescence, 4 h; normalised: neutral wells 0, clomiphene wells 100; lysis activity, % at 15 µM; 360,000 tested, 0.2% active; AID 651654, 2012;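 active means mean lysis activity across replicates of at least 80%, whatever share of replicates individually reach that level; inactive means mean lysis activity below 80%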
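Signal: Adenylate kinase release luminescence | Assay system: Log-phase Cryptococcus neoformans yeast cells | Input: Cells at 5 × 10^6 per mL | Buffer or medium: Fresh YPD growth medium | Compound: Single dose | Schedule: Static 4 h at 37 °C with compound, 1 h detection | Controls: Clomiphene | Read-out: Luminescence rise reflecting yeast cell lysis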
SIRT5 inh: SIRT5 desuccinylase inhibitors, primary screen, biochemical, fluorescence imaging, single point, set 5 | NAD-dependent protein deacylase sirtuin-5, mitochondrial (Homo sapiens), Q9NXA8 | Purified SirT5, succinyl-peptide AMC, trypsin-coupled fluorescence | inhibition, % at 15 µM | 330,000 tested, 1.1% active | AID 652115, 2013; in the data active means inhibition above about 15%
Target sequence (Q9NXA8 whole entry, looked up): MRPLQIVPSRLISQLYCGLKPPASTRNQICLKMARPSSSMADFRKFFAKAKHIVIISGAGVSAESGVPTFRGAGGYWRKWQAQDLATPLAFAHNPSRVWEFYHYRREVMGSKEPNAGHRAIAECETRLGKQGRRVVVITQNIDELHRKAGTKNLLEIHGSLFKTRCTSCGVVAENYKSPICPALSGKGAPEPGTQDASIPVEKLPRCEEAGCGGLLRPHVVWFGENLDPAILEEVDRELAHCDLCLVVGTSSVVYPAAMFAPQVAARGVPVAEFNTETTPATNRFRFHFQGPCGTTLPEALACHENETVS
S100A4 MyoIIA: inhibitors of S100A4-myosin IIA peptide binding, primary screen, biochemical, fluorescence polarization, TAMRA-MyoIIA peptide | 360,000 tested, 0.14% active | inhibition, % at 10.7 µM | Protein S100-A4 (Homo sapiens), P26447;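 active means mean inhibition of at least 70% across replicates, with every replicate also reaching that level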
Target sequence (P26447 whole entry, looked up): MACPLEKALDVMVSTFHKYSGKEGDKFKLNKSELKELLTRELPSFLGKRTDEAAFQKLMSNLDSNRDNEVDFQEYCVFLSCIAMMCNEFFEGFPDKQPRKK
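Test system: S100A4 monomer protein; Medium: HEPES pH 7.2 with CaCl2, KCl, NaCl, DTT, Triton; Probe or stimulus: TAMRA-labelled myosin IIA heavy-chain peptide probe, 5 nM; Doses: one dose per compound; Times: polarization read 5 min after assay mix addition, stable 5–60 min; Benchmarks: neutral control DMSO, positive control TFP.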
Statin myotox sup: suppressors of statin myotoxicity in C2C12 myotubes, primary screen, cell-based, single point, plate reader; C2C12 myotubes + simvastatin, ATP luminescence, 48 h; scaled: DMSO 0, geranylgeraniol control 100; rescue of ATP level, % at 7.49 µM; 330,000 tested, 0.78% active;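 active means mean ATP rescue above about 67%, or every replicate alone reaching that limit, limit read from the data, passing the limit was not always enough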;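 further: myotubes were challenged with 10 µM simvastatin during compound exposure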
Ecoli rRNA inh: reduced GFP signal of wild-type E. coli, primary screen, bacterial rRNA inhibitor project, GFP/RFP fluorescence, OD600, single point. E. coli WT GFP vs humanized-ribosome RFP mutants, 24 h; active compounds read low; DMSO median 0, no signal -100. GFP signal change (wild-type ribosome), % (concentration not given with the values). 350,000 tested, 1.6% active. AID 720706, 2013;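 active means significant combined selectivity score with lowered wild-type GFP, culture density cut under 30%, mutant RFP and density less affected; inactive means any of these conditions unmet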
* = called active by the depositor; . = no result shown; ! = not active in a repeat.

SMILES	PGC1a acetyl inh	Cneo AK release	SIRT5 inh	S100A4 MyoIIA	Statin myotox sup	Ecoli rRNA inh
O=C(Cn1cnc2ccccc2c1=O)Nc1ccc(S(=O)(=O)N2CCOCC2)cc1	-11	.	-1	4	-12	-7
CC(C)(C)Nc1c([N+](=O)[O-])c(=O)sc2ccccc12	5	0	3	-1	5	11
CCC1CN(C(=O)N2CCC(C(=O)Nc3ccccc3F)CC2)c2ccccc2O1 (stereo not drawn)	5	0	19*	-4	18	8
CC(C)C#Cc1ccc2c(c1)O[C@H](CN(C)CC1CC1)[C@H](C)CN([C@H](C)CO)S2(=O)=O	-12	10	3	10	-1	4
O=C(COc1ccc2c3c(c(=O)oc2c1)CCC3)NC1CCN(Cc2ccccc2)CC1	-2	-2	-7	0	-10	-29*
CCCC(=O)Nc1ccc2c(c1)C(=O)N(C)C[C@H](OC)[C@H](C)CN(Cc1ccccc1)[C@H](C)CO2	4	4	-2	96*	3	1
CCCN(CC(=O)Nc1ccc(Cl)cc1Cl)Cc1cc(=O)n2ccsc2n1	10	-3	2	-12	8	-46*
COCCNC(=O)C[C@@H]1C[C@H]2c3cc(NC(=O)C4CCOCC4)ccc3O[C@H]2[C@H](CO)O1	6	109*	1	3	4	2
COCC(=O)N1CC2(C1)CN(Cc1ccccn1)[C@@H](CO)c1[nH]c3cc(OC)ccc3c12	6	.	1	-15	.	3
Cn1c(=O)c2c(ncn2CC(=O)OCC(=O)NC2CCCc3ccccc32)n(C)c1=O (stereo not drawn)	-7	0	.	.	88*	.
CC(C)NC(=O)N[C@@H]1CC[C@H](CCNC(=O)C2CCCC2)O[C@@H]1CO	5	.	.	.	-1	2
CC(Cc1ccccc1)N/C=C1/CC(=O)NC1=O (stereo not drawn)	-13	-1	.	.	7	.
O=C(C[C@@H]1CC[C@@H]2[C@H](COC[C@@H](O)CN2CC2CCCCC2)O1)NCC1CC1	-7	-2	-1	1	-6	0
CCC1(C)Cc2c(sc3nc(SC)nc(NCCN(C)C)c23)CO1 (stereo not drawn)	.	-1	.	.	-6	.
CC(C)CC#Cc1ccc2c(c1)O[C@H](CN(C)C(=O)Nc1ccccc1F)[C@@H](C)CN([C@H](C)CO)S2(=O)=O	14	-2	7	-9	38	-2
Cc1noc(C)c1S(=O)(=O)Nc1ccc2c(c1)CC(=O)N([C@H](C)CO)C[C@@H](C)[C@@H](CN(C)Cc1ccc(C(F)(F)F)cc1)O2	-12	-4	0	-24	83*	-6
CC(C)NC(=O)Nc1ccc2c(c1)C(=O)N([C@H](C)CO)C[C@@H](C)[C@H](CN(C)S(=O)(=O)c1cccs1)OCCCC[C@H](C)O2	-5	-2	0	-41	.	-1
COc1ccc(S(=O)(=O)Nc2ccc3c(c2)CC(=O)N([C@@H](C)CO)C[C@H](C)[C@H](CN(C)Cc2ccc(Cl)c(Cl)c2)O3)cc1	-5	0	-2	-1	17	-2
CN1C(=O)C(CC(=O)NCCc2ccccc2)N(NC(=O)c2cccc(F)c2)C1=S (stereo not drawn)	.	1	-5	3	-1	-16*
CC(=O)Nc1cccc(NC(=O)c2cccc3cccnc23)c1	.	-1	15*	-2	10	-9
CCCN1C[C@H](C)[C@H](OC)CN(C)C(=O)c2ccc(NC(=O)Nc3cccc(F)c3)cc2OC[C@H]1C	-5	.	7	-7	.	-4
CCCCCCC(=O)O	-9	0	0	-11	-14	5
C[C@@H]1CCCCO[C@@H](CN(C)C(=O)Nc2ccc(F)cc2)[C@@H](C)CN([C@@H](C)CO)C(=O)c2cc(NC(=O)Nc3ccc(C(F)(F)F)cc3)ccc2O1	-3	.	-4	-35	.	0
Cc1ccc(S(=O)(=O)Nc2ccc3c(c2)C(=O)N([C@@H](C)CO)C[C@@H](C)[C@H](CN(C)S(=O)(=O)c2ccc(C)cc2)OCCCC[C@H](C)O3)cc1	-6	-2	2	5	.	-2
CCCNC(=O)N1[C@@H](CO)[C@H](c2ccccc2)C12CN(C(=O)c1cccnc1)C2	.	.	.	.	.	2
SMILES	PGC1a acetyl inh	Cneo AK release	SIRT5 inh	S100A4 MyoIIA	Statin myotox sup	Ecoli rRNA inh
CC(=O)N(Cc1c(C)nn(-c2ccccc2)c1Cl)c1ccc(Cl)cc1	-12	0	.	.	13	.
CCC/C(=C1/c2ccccc2C(=O)N1c1ccccc1)c1ccc2[nH]ccc2c1	-1	-3	.	5	-9	-20
CCc1ccc(OCC(=O)O/N=C(\N)c2ccccn2)cc1	2	-9	1	-1	.	-22*
CCCN(CC(=O)Nc1ccc(F)c(F)c1F)Cc1cc(=O)n2ccsc2n1	5	.	.	-12	11	5
COc1ccc(S(=O)(=O)Nc2ccc3c(c2)C(=O)N([C@@H](C)CO)C[C@H](C)[C@@H](CN(C)C(=O)Nc2ccc(F)cc2)OCCCC[C@@H](C)O3)cc1	-11	1	16*	-24	0	-2
CC(C)(C)C(=O)Nc1ccc(C(=O)NCc2cccnc2)cc1	-17	-1	.	.	114*	.
O=C(/C=C/c1cccc2ccccc12)NCCC1=CCCCC1	-4	1	.	.	82*	.
COc1ccc(C2C(C(=O)c3cccs3)=C(O)C(=O)N2c2cccc(C)n2)cc1OC (stereo not drawn)	.	.	1	-3	.	.
COc1ccc(CN(C)C[C@H]2Oc3ccc(NC(=O)Cc4ccccc4)cc3CC(=O)N([C@H](C)CO)C[C@H]2C)cc1	5	-1	1	5	32	-2
C[C@H]1CN([C@@H](C)CO)C(=O)c2cccc(NC(=O)Nc3ccc(C(F)(F)F)cc3)c2O[C@@H]1CN(C)S(=O)(=O)c1ccc(Cl)cc1	-10	-2	6	1	113*!	2
